Reference: ChEMBL document CHEMBL2417481, “Regioselective synthesis of 6-substituted-2-amino-5-bromo-4(3H)-pyrimidinones and evaluation of their antiviral activity” (Eur J Med Chem, 2013)

How the values were obtained:
Punta Toro virus = assay: Antiviral activity against Punta Toro virus infected in african green monkey Vero cells assessed as reduction in virus-induced cytopathogenicity; format: functional, organism-based
Procedure, shortened: (§1)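 Confluent cell monolayers (Vero, HeLa, HEL or MDCK, as named in each line) were infected with 100 CCID50 of virus while exposed to a range of compound concentrations. Cytopathicity was scored once it was complete in untreated infected controls.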

Human alphaherpesvirus 3 [1] = assay: Antiviral activity against thymidine kinase positive Varicella-zoster virus OKA infected in human HEL cells assessed as reduction in virus plaque formation; format: functional, cell-based, Human herpesvirus 3 strain Oka vaccine; conditions: Human alphaherpesvirus 3, OKA
Procedure, shortened: (§2)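 Confluent HEL fibroblast cultures received 20 PFU of VZV together with varying compound concentrations. Plaque formation was read when it reached completion in untreated virus controls.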

Influenza A virus [2] = assay: Antiviral activity against Influenza A virus H1N1 infected in MDCK cells assessed as reduction in virus-induced cytopathogenicity; format: functional, organism-based; procedure, shortened: as §1
[3] = test system: Respiratory syncytial virus; assay: Antiviral activity against Respiratory syncytial virus Long infected in human HeLa cells assessed as reduction in virus-induced cytopathogenicity; format: functional, organism-based; procedure, shortened: as §1
Cytomegalovirus [4] = assay: Antiviral activity against Cytomegalovirus Davis infected in human HEL cells assessed as reduction in virus plaque formation; format: functional, organism-based; conditions: Human betaherpesvirus 5, Davis
Procedure, shortened: (§3)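 Confluent HEL fibroblasts were inoculated with 100 PFU of CMV at graded compound concentrations. Plaques were counted once formation was complete in untreated infected controls.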

Influenza B virus = assay: Antiviral activity against Influenza B virus infected in MDCK cells assessed as reduction in virus-induced cytopathogenicity; format: functional, organism-based; procedure, shortened: as §1
Human alphaherpesvirus 2 = assay: Antiviral activity against Herpes simplex virus-2 G infected in human HEL cells assessed as reduction in virus-induced cytopathogenicity; format: functional, organism-based; conditions: Human alphaherpesvirus 2, strain G; procedure, shortened: as §1
[5] = test system: Vesicular stomatitis virus; assay: Antiviral activity against Vesicular stomatitis virus infected in human HeLa cells assessed as reduction in virus-induced cytopathogenicity; format: functional, organism-based; procedure, shortened: as §1
[6] = Cytotoxicity against human HEL cells assessed as morphological changes; format: cell-based
[7] = test system: Mammalian orthoreovirus 1; assay: Antiviral activity against Reovirus-1 infected in african green monkey Vero cells assessed as reduction in virus-induced cytopathogenicity; format: functional, organism-based; conditions: Mammalian orthoreovirus 1, Vero
Procedure, shortened: (§4)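 Confluent Vero monolayers in 96-well plates were inoculated with 100 CCID50 of virus together with varying compound concentrations. Cytopathicity was scored once it was complete in untreated virus-infected control cultures.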

Human alphaherpesvirus 3 [8] = assay: Antiviral activity against thymidine kinase negative Varicella-zoster virus 07-1 infected in human HEL cells assessed as reduction in the virus plaque formation; format: functional, organism-based; conditions: Human alphaherpesvirus 3, 07-1, HEL; procedure, shortened: as §2
Cytomegalovirus [9] = assay: Antiviral activity against Cytomegalovirus AD-169 infected in human HEL cells assessed as reduction in virus plaque formation; format: functional, organism-based; conditions: Human betaherpesvirus 5, AD-169, HEL; procedure, shortened: as §3
[10] = Cytotoxicity against human HeLa cells assessed as morphological changes; format: cell-based
[11] = test system: Vesicular stomatitis virus; assay: Antiviral activity against Vesicular stomatitis virus infected in human HEL cells assessed as reduction in virus-induced cytopathogenicity; format: functional, organism-based; procedure, shortened: as §1
Sindbis virus = assay: Antiviral activity against Sindbis virus infected in african green monkey Vero cells assessed as reduction in virus-induced cytopathogenicity; format: functional, organism-based; procedure, shortened: as §1
Feline coronavirus = assay: Antiviral activity against Feline coronavirus infected in cat CRFK cells assessed as inhibition of virus-induced cytopathic effect by MTS assay; format: functional, organism-based; conditions: Alphacoronavirus 1, CRFK
Influenza A virus [12] = assay: Antiviral activity against Influenza A virus […] infected in MDCK cells assessed as reduction in virus-induced cytopathogenicity; format: functional, organism-based; procedure, shortened: as §1
Human alphaherpesvirus 1 [13] = assay: Antiviral activity against Herpes simplex virus-1 KOS infected in human HEL cells assessed as reduction in virus-induced cytopathogenicity; format: functional, organism-based; conditions: Human alphaherpesvirus 1, KOS; procedure, shortened: as §1
[14] = Cytotoxicity against MDCK cells assessed as morphological changes; format: cell-based, Canis lupus familiaris; conditions: dog
Coxsackievirus B4 [15] = assay: Antiviral activity against Coxsackievirus B4 infected in african green monkey Vero cells assessed as reduction in virus-induced cytopathogenicity; format: functional, organism-based; conditions: Enterovirus B; procedure, shortened: as §1
Human respirovirus 3 = assay: Antiviral activity against Parainfluenza virus 3 infected in african green monkey Vero cells assessed as reduction in virus-induced cytopathogenicity; format: functional, organism-based; conditions: Human respirovirus 3, Vero; procedure, shortened: as §4
[16] = Cytotoxicity against cat CRFK cells assessed as cell viability by MTS assay; format: cell-based, Felis catus
Felid alphaherpesvirus 1 = assay: Antiviral activity against Feline Herpes virus infected in cat CRFK cells assessed as inhibition of virus-induced cytopathic effect by MTS assay; format: functional, organism-based; conditions: Felid alphaherpesvirus 1, CRFK
[17] = Cytotoxicity against african green monkey Vero cells assessed as morphological changes; format: cell-based; conditions: chlorocebus sabaeus
Human alphaherpesvirus 1 [18] = assay: Antiviral activity against thymidine kinase negative […] Herpes simplex virus-1 KOS infected in human HEL cells assessed as reduction in virus-induced cytopathogenicity; format: functional, organism-based; conditions: Human alphaherpesvirus 1, KOS; procedure, shortened: as §1
Coxsackievirus B4 [19] = assay: Antiviral activity against Coxsackievirus B4 infected in human HeLa cells assessed as reduction in virus-induced cytopathogenicity; format: functional, organism-based; conditions: Enterovirus B; procedure, shortened: as §1

| SMILES | EC50 (Punta Toro virus) | EC50 (Human alphaherpesvirus 3 [1]) | EC50 (Influenza A virus [2]) | EC50 [3] | EC50 (Cytomegalovirus [4]) | EC50 (Influenza B virus) | EC50 (Human alphaherpesvirus 2) | EC50 [5] | MCC [6] | EC50 [7] | EC50 (Human alphaherpesvirus 3 [8]) | EC50 (Cytomegalovirus [9]) | MCC [10] | EC50 [11] | EC50 (Sindbis virus) | EC50 (Feline coronavirus) | EC50 (Influenza A virus [12]) | EC50 (Human alphaherpesvirus 1 [13]) | MCC [14] | EC50 (Coxsackievirus B4 [15]) | other results |
| --- | --- | --- | --- | --- | --- | --- | --- | --- | --- | --- | --- | --- | --- | --- | --- | --- | --- | --- | --- | --- | --- |
| Nc1nc(CC(O)c2ccccc2C(F)(F)F)c(Br)c(=O)[nH]1 (stereo not given) | > 100 µM | > 100 µM | > 100 µM | > 100 µM | > 100 µM | > 100 µM | > 100 µM | > 100 µM | > 100 µM | > 100 µM | > 100 µM | > 100 µM | > 100 µM | > 100 µM | > 100 µM | > 100 µM | > 100 µM | > 100 µM | > 100 µM | > 100 µM | EC50 (Human respirovirus 3): > 100 µM; MCC [16]: > 100 µM; EC50 (Felid alphaherpesvirus 1): > 100 µM; MCC [17]: > 100 µM; EC50 (Human alphaherpesvirus 1 [18]): > 100 µM; EC50 (Coxsackievirus B4 [19]): > 100 µM |
| CCCCc1nc(N)[nH]c(=O)c1Br | > 100 µM | > 20 µM | > 100 µM | > 20 µM | > 20 µM | > 100 µM | > 100 µM | 10 µM | ≥ 100 µM | > 100 µM | > 20 µM | > 20 µM | 100 µM | > 100 µM | > 100 µM | > 100 µM | > 100 µM | > 100 µM | > 100 µM | > 100 µM | EC50 (Human respirovirus 3): > 100 µM; MCC [16]: > 100 µM; EC50 (Felid alphaherpesvirus 1): > 100 µM; MCC [17]: > 100 µM; EC50 (Human alphaherpesvirus 1 [18]): > 100 µM; EC50 (Coxsackievirus B4 [19]): > 20 µM |
| Nc1nc(CC(O)c2ccc(Cl)cc2)c(Br)c(=O)[nH]1 (stereo not given) | > 100 µM | 100 µM | > 100 µM | > 100 µM | 100 µM | > 100 µM | > 100 µM | 45 µM | > 100 µM | > 100 µM | 100 µM | 100 µM | > 100 µM | > 100 µM | > 100 µM | > 100 µM | > 100 µM | > 100 µM | > 100 µM | > 100 µM | EC50 (Human respirovirus 3): > 100 µM; MCC [16]: > 100 µM; EC50 (Felid alphaherpesvirus 1): > 100 µM; MCC [17]: > 100 µM; EC50 (Human alphaherpesvirus 1 [18]): > 100 µM; EC50 (Coxsackievirus B4 [19]): > 100 µM |
| Nc1nc(CCc2ccccc2)c(Br)c(=O)[nH]1 | > 100 µM | > 100 µM | > 100 µM | > 100 µM | > 100 µM | > 100 µM | > 100 µM | > 100 µM | > 100 µM | > 100 µM | > 100 µM | > 100 µM | > 100 µM | > 100 µM | > 100 µM | > 100 µM | > 100 µM | > 100 µM | > 100 µM | > 100 µM | EC50 (Human respirovirus 3): > 100 µM; MCC [16]: > 100 µM; EC50 (Felid alphaherpesvirus 1): > 100 µM; MCC [17]: > 100 µM; EC50 (Human alphaherpesvirus 1 [18]): > 100 µM; EC50 (Coxsackievirus B4 [19]): > 100 µM |
| CCCCCc1nc(N)[nH]c(=O)c1Br | > 100 µM | > 4 µM | > 100 µM | > 4 µM | > 4 µM | > 100 µM | > 100 µM | 2 µM | > 20 µM | > 100 µM | > 4 µM | > 4 µM | 20 µM | > 100 µM | > 100 µM | > 100 µM | > 100 µM | > 100 µM | > 100 µM | > 100 µM | EC50 (Human respirovirus 3): > 100 µM; MCC [16]: > 100 µM; EC50 (Felid alphaherpesvirus 1): > 100 µM; MCC [17]: > 100 µM; EC50 (Human alphaherpesvirus 1 [18]): > 100 µM; EC50 (Coxsackievirus B4 [19]): > 4 µM |
